Assay [1] concerns the target T1, Estrogen receptor (Ovis aries) (UniProt P49885+Q9TU15). The experiment in a line: Time dependent irreversible binding to estrogen receptor by inactivation-exchange assay; Weak. It is filed as protein assay.
Assay [2] relates to MCF7. The assay is described as follows: Effect on 10e-9 M estradiol stimulation of MCF-7 cell proliferation at 3x10E-7M; potent agonistic. It is filed as functional, cell-based. The note with it: Homo sapiens, filed as agonist.
The target of assay [3] is T1, Estrogen receptor (Ovis aries). The assay is described as follows: Time dependent irreversible binding to estrogen receptor by inactivation-exchange assay; No. It is filed as protein assay.
Assay [4] deals with MCF7. The assay is described as follows: Effect on 10e-9 M estradiol stimulation of MCF-7 cell proliferation at 4x10E-8M; Agonist. The note with it: Homo sapiens, filed as agonist. It counts as functional, cell-based.
The subject of assay [5] is MCF7. The assay is described as follows: Effect on 10e-9 M estradiol stimulation of MCF-7 cell proliferation at 4x10E-8M; Agonistic. The following applies: Homo sapiens, filed as agonist. It is filed as functional, cell-based. An outline of the steps:
(§1)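 MCF-7 human breast cancer cells kept 1 week in phenol red-free IMEM with 5% charcoal dextran-treated calf serum, then seeded at ca. 0.5 x 10^5 cells/flask. Next day switched to phenol red- and insulin-free medium holding compound, estradiol (10^-9 M), hydroxytamoxifen or 0.1% ethanol vehicle, renewed every 48 h. Cells counted after 8 days. Agonism is growth relative to estradiol; antagonism is suppression of estradiol-stimulated growth.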

Assay [6] relates to MCF7. The experiment in a line: Effect on 10e-9 M estradiol stimulation of MCF-7 cell proliferation at 3x10E-7M; very weak. The note with it: Homo sapiens. It is filed as functional, cell-based. An outline of the steps: as §1
Assay [7] concerns the target T1, Estrogen receptor (Ovis aries). The assay is described as follows: Time dependent irreversible binding to estrogen receptor by inactivation-exchange assay; Good. It is filed as protein assay.
The test system of assay [8] is MCF7. The assay is described as follows: Effect on 10e-9 M estradiol stimulation of MCF-7 cell proliferation at 3E-7M: Weak antagonistic. It is filed as functional, cell-based. The note with it: Homo sapiens, filed as antagonist.
In assay [9] the test system is MCF7. The assay is described as follows: Effect on 10e-9 M estradiol stimulation of MCF-7 cell proliferation at 3x10E-8M; Agonistic. It is filed as functional, cell-based. The following applies: Homo sapiens, filed as agonist.
Assay [10] deals with MCF7. The experiment in a line: Effect on 10e-9 M estradiol stimulation of MCF-7 cell proliferation at 10e-8 M. It is filed as functional, cell-based. The following applies: Homo sapiens, filed as agonist.
For assay [11], the system named is MCF7. The experiment in a line: Effect on 10e-9 M estradiol stimulation of MCF-7 cell proliferation at 3x10E-7M;weak agonistic. The note with it: Homo sapiens, filed as partial agonist. It counts as functional, cell-based. An outline of the steps:
as §1

The structures appear in SMILES notation. Calls of active or inactive are those of the source. The calls are words filed in the database; no cut-off is given here.

Consider `CC[C@H](c1ccc(O)cc1)[C@@H](C(=O)OCCN1CC1)c1ccc(O)cc1`, for which, in assay [1], the Irreversible binding result is “Partially active”. The Activity entry in assay [2] was “Agonist”. As for `CC[C@H](c1ccc(O)cc1)[C@@H](CSCCN1CC1)c1ccc(O)cc1`, the Irreversible binding entry in assay [3] is “inactive”. For the same compound, in assay [4], the Activity entry was “Agonist”. Consider `CC[C@H](c1ccc(O)cc1)[C@@H](C(=O)OCCCN1CC1)c1ccc(O)cc1`, for which, in assay [1], the Irreversible binding result is “Partially active”. For the same compound, the Activity entry in assay [2] is “Agonist”.

`CC[C@H](c1ccc(O)cc1)[C@@H](CSCCCN(C)C)c1ccc(O)cc1`: the Activity entry in assay [5] was “Agonist”. With `CC[C@H](c1ccc(O)cc1)[C@@H](CCCCN1CCNCC1)c1ccc(O)cc1`, the outcome in [6] was inactive. `CC[C@H](c1ccc(O)cc1)[C@@H](CCCCN1CC1)c1ccc(O)cc1`: in assay [7], the Irreversible binding entry is “Time-dependent effect”. In addition, the Activity result in assay [8] was “Partial antagonist”. Turning to `CC[C@H](c1ccc(O)cc1)[C@@H](C(=O)N1CC1)c1ccc(O)cc1`, the Irreversible binding result in [3] is “inactive”. The Activity entry in assay [2] was “Agonist”. For `CC[C@H](c1ccc(O)cc1)[C@@H](CSCCCN1CC1)c1ccc(O)cc1`, the Irreversible binding result in [7] is “Time-dependent effect”. For the same compound, the Activity result in assay [9] is “Agonist”. As for `CC[C@H](c1ccc(O)cc1)[C@@H](C(=O)CCCCN1CC1)c1ccc(O)cc1`, the Irreversible binding result in [7] is “Time-dependent effect”. Also, in [10], the Activity result is “Agonist”.

Consider `CC[C@H](c1ccc(O)cc1)[C@@H](C(=O)CCCCN(C)C)c1ccc(O)cc1`, for which the Activity result in assay [11] is “Partial agonist”.

The values are drawn from ChEMBL document CHEMBL1123850, “Estrogenic affinity labels: synthesis, irreversible receptor binding, and bioactivity of aziridine-substituted hexestrol derivatives” (J Med Chem, 1987).
